Measured values from different studies.
Protocols differ between the studies behind these lines.
Observed: metabolic stability

O=c1ccc2ccc(O)cc2o1 — half-life (Sprague-Dawley rat, hepatocytes; 1 µM): 11.4 min
CC(=O)c1c(C)c2cnc(Nc3ccc(N4CCNCC4)cn3)nc2n(C2CCCC2)c1=O — half-life (rat, liver microsomes; 1 µM, pH 7.4): 90.4 min
O=C(c1ccc(F)cc1)C1CCN(CCn2c(=O)[nH]c3ccccc3c2=O)CC1 — half-life (rat, liver microsomes): 17.8 min
CCOc1ccc2ccc(=O)oc2c1 — half-life (male Sprague-Dawley rat, hepatocytes; 1 µM): 13.1 min
O=C1CC[C@H](N2Cc3cc(N4CCN(CC5CCN(c6ccc([C@@H]7c8ccc(O)cc8CC[C@@H]7c7ccccc7)cc6)CC5)CC4)ccc3C2=O)C(=O)N1 — half-life (Sprague-Dawley rat, hepatocytes; 1 µM): 83 min
O=c1ccc2ccc(O)cc2o1 — half-life (rat, liver microsomes): 2.42 min
CN(C)C(=O)c1cc2cnc(Nc3ccc(N4CCNCC4)cn3)nc2n1C1CCCC1 — half-life (rat, liver microsomes; 1 µM, pH 7.4): 49.8 min
CCN(CC)CCNC(=O)c1c(C)[nH]c(/C=C2\C(=O)Nc3ccc(F)cc32)c1C — half-life (rat, liver microsomes; 1 µM): 77 min
